Experimental data as given in ChEMBL document CHEMBL4689842, “EUbOPEN Chemogenomics Library wave 1” (2021).

System: U2OS
Test: Multiplex assay against U2OS
Type: toxicity, cell-based
Details: human
Summary of the method: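 Live cells carried four stains from seeding: Hoechst33342, BioTracker Green Microtubule Cytoskeleton Dye, MitoTracker Red and Annexin V Alexa Fluor 680. They were imaged on a CQ1 microscope at 37°C and 5% CO2 after compound addition. Using CellPathfinder machine-learning gating, cells were split into Hoechst high-intensity objects or normal cells, normal cells into healthy, pyknosed or fragmented nuclei, and pyknosed cells into mitotic or apoptotic; tubulin, mitochondrial-mass and membrane-permeability phenotypes are per cents of healthy-nucleus cells.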

[1] = 12 h, 1 µM, compound concentration 1 uM, replicate 1
[2] = 12 h, 1 µM, compound concentration 1 uM, replicate 2
[3] = 12 h, 10 µM, compound concentration 10 uM, replicate 1
[4] = 12 h, 10 µM, compound concentration 10 uM, replicate 2
[5] = 24 h, 1 µM, compound concentration 1 uM, replicate 1
[6] = 24 h, 1 µM, compound concentration 1 uM, replicate 2
[7] = 24 h, 10 µM, compound concentration 10 uM, replicate 1
[8] = 24 h, 10 µM, compound concentration 10 uM, replicate 2

With `COc1cccc2cc(-c3nc([C@H]4CC[C@H](C(=O)O)CC4)n4ncnc(N)c34)[nH]c12` [OSI-027] the “Population Apoptotic (%)” value [1] was 55%, the “Population Fragmented Nuclei (%)” value [1] was 14% and the “Population Healthy Nuclei (%)” value [1] was 81%. The “Population Hoechst High Intensity Objects (%)” value [1] was 1%, the “Population Membrane Permeable-Phenotype (%)” value [1] was 10% and the “Population Mitochondria Different-Phenotype (%)” value [1] was 6%. The “Population Mitotic Cells (%)” value [1] was 44%, the “Population Normal (%)” value [1] was 98% and the “Population Pyknosed Nuclei (%)” value [1] was 3%. For the same compound, the “Population Tubulin-Different-Phenotype (%)” value [1] was 21%, the “Total Cell Count” value [1] was 227 and the “Population Apoptotic (%)” value [2] was 33%. For the same compound, the “Population Fragmented Nuclei (%)” value [2] was 18%, the “Population Healthy Nuclei (%)” value [2] was 79% and the “Population Hoechst High Intensity Objects (%)” value [2] was 7%. For the same compound, the “Population Membrane Permeable-Phenotype (%)” value [2] was 8%, the “Population Mitochondria Different-Phenotype (%)” value [2] was 3% and the “Population Mitotic Cells (%)” value [2] was 66%. The “Population Normal (%)” value [2] was 92%, the “Population Pyknosed Nuclei (%)” value [2] was 1% and the “Population Tubulin-Different-Phenotype (%)” value [2] was 31%. For the same compound, the “Total Cell Count” value [2] was 117, the “Population Apoptotic (%)” value [3] was 8% and the “Population Fragmented Nuclei (%)” value [3] was 5%. The “Population Healthy Nuclei (%)” value [3] was 76%, the “Population Hoechst High Intensity Objects (%)” value [3] was 10% and the “Population Membrane Permeable-Phenotype (%)” value [3] was 10%. The “Population Mitochondria Different-Phenotype (%)” value [3] was 21%, the “Population Mitotic Cells (%)” value [3] was 91% and the “Population Normal (%)” value [3] was 89%. For the same compound, the “Population Pyknosed Nuclei (%)” value [3] was 17%, the “Population Tubulin-Different-Phenotype (%)” value [3] was 27% and the “Total Cell Count” value [3] was 160. The “Population Apoptotic (%)” value [4] was 14%, the “Population Fragmented Nuclei (%)” value [4] was 14% and the “Population Healthy Nuclei (%)” value [4] was 78%. For the same compound, the “Population Hoechst High Intensity Objects (%)” value [4] was 17%, the “Population Membrane Permeable-Phenotype (%)” value [4] was 7% and the “Population Mitochondria Different-Phenotype (%)” value [4] was 26%. For the same compound, the “Population Mitotic Cells (%)” value [4] was 85%, the “Population Normal (%)” value [4] was 82% and the “Population Pyknosed Nuclei (%)” value [4] was 7%. For the same compound, the “Population Tubulin-Different-Phenotype (%)” value [4] was 39%, the “Total Cell Count” value [4] was 101 and the “Population Apoptotic (%)” value [5] was 29%. The “Population Fragmented Nuclei (%)” value [5] was 10%, the “Population Healthy Nuclei (%)” value [5] was 81% and the “Population Hoechst High Intensity Objects (%)” value [5] was 3%. The “Population Membrane Permeable-Phenotype (%)” value [5] was 6%, the “Population Mitochondria Different-Phenotype (%)” value [5] was 5% and the “Population Mitotic Cells (%)” value [5] was 70%. The “Population Normal (%)” value [5] was 96%, the “Population Pyknosed Nuclei (%)” value [5] was 8% and the “Total Cell Count” value [5] was 270. The “Population Apoptotic (%)” value [6] was 42%, the “Population Fragmented Nuclei (%)” value [6] was 13% and the “Population Healthy Nuclei (%)” value [6] was 82%. For the same compound, the “Population Hoechst High Intensity Objects (%)” value [6] was 5%, the “Population Membrane Permeable-Phenotype (%)” value [6] was 10% and the “Population Mitochondria Different-Phenotype (%)” value [6] was 7%. The “Population Mitotic Cells (%)” value [6] was 57%, the “Population Normal (%)” value [6] was 94% and the “Population Pyknosed Nuclei (%)” value [6] was 3%. The “Population Tubulin-Different-Phenotype (%)” value [6] was 29%, the “Total Cell Count” value [6] was 144 and the “Population Apoptotic (%)” value [7] was 13%. For the same compound, the “Population Fragmented Nuclei (%)” value [7] was 6%, the “Population Healthy Nuclei (%)” value [7] was 81% and the “Population Hoechst High Intensity Objects (%)” value [7] was 7%. The “Population Membrane Permeable-Phenotype (%)” value [7] was 12%, the “Population Mitochondria Different-Phenotype (%)” value [7] was 20% and the “Population Mitotic Cells (%)” value [7] was 86%. For the same compound, the “Population Normal (%)” value [7] was 92%, the “Population Pyknosed Nuclei (%)” value [7] was 11% and the “Population Tubulin-Different-Phenotype (%)” value [7] was 31%. The “Total Cell Count” value [7] was 190, the “Population Apoptotic (%)” value [8] was 0% and the “Population Fragmented Nuclei (%)” value [8] was 14%. For the same compound, the “Population Healthy Nuclei (%)” value [8] was 84%, the “Population Hoechst High Intensity Objects (%)” value [8] was 11% and the “Population Membrane Permeable-Phenotype (%)” value [8] was 11%. For the same compound, the “Population Mitochondria Different-Phenotype (%)” value [8] was 31%, the “Population Mitotic Cells (%)” value [8] was 100% and the “Population Normal (%)” value [8] was 88%. The “Population Pyknosed Nuclei (%)” value [8] was 1%, the “Population Tubulin-Different-Phenotype (%)” value [8] was 34% and the “Total Cell Count” value [8] was 120.
